# Cneo AK release: Cryptococcus neoformans lysis via adenylate kinase release; C. neoformans lysis, adenylate kinase release luminescence, 4 h; normalised: neutral wells 0, clomiphene wells 100; lysis activity, % at 15 µM; 360,000 compounds, 0.2% hits;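 active means mean lysis activity across replicates of at least 80%, whatever share of replicates individually reach that level; inactive means mean lysis activity below 80%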
#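 Test system: log-phase Cryptococcus neoformans yeast cells. Input: 5 × 10^6 yeast cells/mL. Medium: fresh YPD growth medium. Doses: single dose. Incubation: static 4 h at 37 °C with compound, 1 h detection. Measured by: luminescent adenylate kinase detection reagent. Read-out: signal increase indicating cell lysis. Benchmarks: Clomiphene.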
# F508del corr: CFTR F508del correction in bronchial cells; CFBE cells, YFP halide quenching; stimulated with forskolin plus potentiator P3; % fluorescence drop versus neutral controls; activity (quench increase), % at 7.58 µM; 350,000 compounds, 0.36% hits;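 active means mean added fluorescence quench of at least 8% versus neutral control, with both replicates also reaching 8%; inconclusive means only one of the mean or replicate conditions met; inactive means mean below 8% and not both replicates reaching 8%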;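 further: cells transiently co-express mutant CFTR-F508del with the halide-sensitive YFP; corrector assay measuring rescue of mutant channel to the surface after 24 h compound exposure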
# XiGFP reactiv: activators of X-chromosome reactivation in mouse fibroblasts; XiGFP mouse fibroblasts, % GFP-positive cells imaging, 3 d; cells co-treated with 5-aza-dC sensitizer; scaled so ellipticine positive control = 100%; 360,000 compounds, 0.055% hits; activation, % at 7.58 µM; AID 743238;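 active means mean normalized replicate activation at least 10% and every replicate at or above 10%; inconclusive means only one of the two criteria met; inactive means mean below 10% and not all replicates reach 10%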;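 further: 0% = median of on-plate neutral control wells and 100% = ellipticine 6 µM median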
#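 Assay system: SV40-immortalized XiGFP fibroblast cells, line 68-5-11; buffer or medium: DMEM plus 5-aza-dC sensitizer; compound: one concentration, pinned; timing: compounds 3 days, fix/stain 15 min at room temperature; benchmarks: positive control ellipticine, 6 µM final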
# PGC1a acetyl inh: modulators of PGC1a acetylation; U2OS PGC1a acetylation, AlphaScreen anti-acetyl-lysine; with virally co-expressed GCN5 acetyltransferase; inhibition, % at 15.6 µM; 350,000 compounds, 0.17% hits;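 active means every replicate shows inhibition of at least 40%; inconclusive means mean inhibition at least 40% but some replicate below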;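 further: 0% = neutral control wells and 100% = positive control wells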
# FN deposit inh: fibronectin deposition inhibition | AH1F fibroblasts, Alexa488-fibronectin deposition fluorescence, overnight | inhibition, % at 12.6 µM | 350,000 compounds, 0.086% hits | AID 743247;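 active means mean inhibition across replicates of 30% or more, regardless of how many single replicates reach that level; inconclusive means mean under 30% yet at least half of replicates reach 30%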;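 further: positive control wells lacked labelled fibronectin entirely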
#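 Assay system: AH1F fibroblast monolayer, labelled fibronectin deposition. Amount: 10000 cells per well. Also added: labelled fibronectin 24 nM. Compound: single-point pinned compound. Incubation: cell attachment 1 h, compound and FN exposure overnight. Detection: fluorescence after three HBSS washes, excitation 485 nm, emission 525 nm. Read-out: inhibition of fibronectin deposition signal.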
# DENV2 CPE: protects cells from dengue virus 2 cytopathic effect; DENV2-infected cells, cytopathic effect rescue, plate reader; CPE inhibition, % at 9.99 µM; 350,000 compounds, 1.7% hits; in the data active means CPE inhibition above about 20%, passing the limit was not always enough; inconclusive means no clear call, values can overlap the other calls; tested in BHK-21 cells;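 further: 0% = median of neutral control wells and 100% = median of positive control wells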
# An asterisk follows results filed as active; ? = inconclusive; . = not tested or not shown; ! = not active in a repeat. Most compounds without a hit are left out; they make up all but 1.9% or so of the library.
SMILES,Cneo AK release,F508del corr,XiGFP reactiv,PGC1a acetyl inh,FN deposit inh,DENV2 CPE
Cc1ccccc1S(=O)(=O)N1C[C@@H](O)COC[C@@H]2O[C@H](CC(=O)N3CCOCC3)CC[C@H]21,3,1,0,7,-10,1
C[C@H]1CN([C@@H](C)CO)C(=O)c2c(c3ccccc3n2C)-c2ccccc2CO[C@@H]1CN(C)Cc1cccc2c1OCCCO2,.,1,.,1,.,13
C[C@@H]1CCCCO[C@@H](CN(C)Cc2ccccc2)[C@H](C)CN([C@H](C)CO)C(=O)c2cc(NC(=O)c3ccccc3)ccc2O1,4,-1,0,2,-10,24*
Clc1ccc2nc(C3CCCCC3)c(CC3CCCCC3)n2c1,1,1,0,-7,-1,38*
C[C@@H]1CCCCO[C@@H](CN(C)CC2CC2)[C@H](C)CN([C@H](C)CO)C(=O)c2cc(NC(=O)Cc3ccccc3)ccc2O1,.,-2,1,6,.,3
COC(=O)[C@@H]1[C@@H](CO)[C@@H]2Cn3c(ccc(-c4ccncc4)c3=O)[C@@H]2N1CC1CCCC1,.,-1,0,-6,.,2
Cc1cc(O)c2c(c1)C(=O)c1cccc(O)c1C2=O,.,1,0,.,-6,-1
CCN(C(=O)COC(=O)/C=C/c1c(C)nn(-c2ccccc2)c1C)c1c(N)n(Cc2ccccc2)c(=O)[nH]c1=O,0,10*,0,.,4,-6
C[C@@H]1CN([C@@H](C)CO)C(=O)Cc2cc(NC(=O)C3CCCCC3)ccc2O[C@@H]1CN(C)Cc1ccc(C(=O)O)cc1,2,-4,0,-2,.,0
CCN1[C@@H]2Cn3c(ccc(C4=CCCC4)c3=O)[C@H]1[C@@H](C(=O)N[C@H](C)c1ccccc1)[C@@H]2CO,-1,-1,0,5,.,-9
COc1ccc(-c2ccnc(-c3ccc(O)cc3)n2)cc1,.,11*,0,-5,-1,-3
O=C(NNC(=O)c1ccncc1)Nc1ccccc1,1,1,0,7,-1,0
Cn1cnc(S(=O)(=O)N[C@@H]2CC[C@H](CC(=O)NCC3CCCCC3)O[C@@H]2CO)c1,-1,2,0,2,-2,84*
O=C(C1CCCC1)N1CCC(CC2CC(c3ccc(Cl)cc3)=NO2)(C(=O)NCC2CCCCC2)CC1 (stereo not drawn),1,2,0,-27,0,-9
CC(=O)Nc1cccc(Nc2cc(C)nn2C)c1,1,-1,0,6,-13,73*
CN(C)CC(=O)Nc1ccc2c(c1)C(=O)N(C)[C@H]1CC[C@H](CC(=O)Nc3ccc(F)cc3)O[C@@H]1CO2,.,.,0,.,1,.
CCCCc1nn(-c2cc(Cl)ccc2OC)c2c1C(=O)CC(C)(C)C2,2,-2,0,-17,-7,43*
C[C@H]1CN([C@@H](C)CO)C(=O)CCCn2cc(nn2)CO[C@@H]1CN(C)C(=O)Nc1ccc(F)cc1,-2,-2,0,-6,3,44*!
O=C(Nc1nc(-c2ccccc2)cs1)c1ccc(S(=O)(=O)N2CCc3ccccc32)cc1,1,5,0,-11,-8,?
C[C@H]1CN([C@@H](C)CO)C(=O)Cc2cc(NC(=O)C3CC3)ccc2O[C@@H]1CN(C)C(=O)Nc1ccc2c(c1)OCO2,-5,3,0,-1,.,-10
CO[C@@H]1CN(C)C(=O)c2ccc(NC(=O)C3CCC3)cc2OC[C@@H](C)N(CC2CCCCC2)C[C@H]1C,.,2,0,-1,2,-15
CC(C)[C@H](NC(=O)c1cccs1)C(=O)N1CCC[C@H]1C(=O)NCc1ccccc1,.,-3,0,.,-1,26*
O=C(c1cccnc1)N1C[C@@H]2[C@H](c3ccccc31)[C@H](CO)N2C(=O)Nc1ccccc1Cl,-1,-3,0,-9,-5,-10
COc1ccc(-c2ccc([C@H]3[C@H]4CN(CC5CCOCC5)CCCCN4[C@H]3CO)cc2)cc1,0,0,0,0,.,0
C[C@@H]1CN([C@H](C)CO)S(=O)(=O)c2ccc(C3=CCCC3)cc2O[C@@H]1CN(C)Cc1cccnc1,1,0,0,-3,-8,-2
SMILES,Cneo AK release,F508del corr,XiGFP reactiv,PGC1a acetyl inh,FN deposit inh,DENV2 CPE
C[C@@H]1CCCCO[C@@H](CN(C)Cc2ccc(Cl)c(Cl)c2)[C@@H](C)CN([C@@H](C)CO)C(=O)c2cc(NS(=O)(=O)c3ccccc3)ccc2O1,-2,1,0,2,.,23*
Cc1ccc(S(=O)(=O)N(C)C[C@@H]2Oc3c(NS(=O)(=O)c4cn(C)cn4)cccc3C(=O)N([C@H](C)CO)C[C@@H]2C)cc1,.,-1,0,16,.,5
CC=Cc1ccc2n(c1=O)C[C@H]1[C@H](CO)[C@@H](C(=O)NCC3CCCCC3)N(C(C)=O)[C@@H]21 (mixture of isomers),-2,0,0,.,.,0
CN(C)S(=O)(=O)c1ccccc1C#N,3,-2,.,-11,.,0
C[C@@H]1CN([C@@H](C)CO)C(=O)c2cc(NS(=O)(=O)c3ccc(F)cc3)ccc2O[C@@H](C)CCCCO[C@@H]1CN(C)Cc1ccc2c(c1)OCO2,99*,2,0,1,6,1
COc1ccc(CN(C(=O)c2ccc(C)cc2)c2cccc(N)c2)cc1,-1,0,0,-2,-11,38*
COc1ccc(NC(=O)Nc2ccc3c(c2)C(=O)N([C@@H](C)CO)C[C@H](C)[C@@H](CN(C)S(=O)(=O)c2ccccc2)OCCCC[C@H](C)O3)cc1,-10,-3,0,-14,-3,-5
CO[C@@H]1CN(C)C(=O)c2ccc(NC(=O)C3CC3)cc2OC[C@@H](C)N(CC2CCCC2)C[C@H]1C,.,2,-1,0,11,2
Cc1ccccc1CN(C)C[C@H]1OCc2cnnn2CCCC(=O)N([C@H](C)CO)C[C@@H]1C,2,2,0,-6,0,6
